Assay results taken from ChEMBL document CHEMBL5724801, “EUbOPEN Chemogenomics Library - Multiplex” (2024).
Values joined by “and” are separate entries in the source; they are usually repeats but may differ in a detail not shown here. Equal values may be shown once.

What was measured:
Fibroblast = experiment: Multiplex assay against human fibroblast; type: toxicity, cell-based
In short: (§1)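 Values for tubulin, mitochondrial-mass and membrane-permeability phenotypes are per cents of cells with healthy nuclei. These cells were identified by CellPathfinder machine-learning gating of live cells that had been stained at seeding with Hoechst33342, BioTracker Green Microtubule Cytoskeleton Dye, MitoTracker Red and Annexin V Alexa Fluor 680 and imaged on a CQ1 microscope at 37°C and 5% CO2 after compound addition. The gating first set Hoechst high-intensity objects apart from normal cells, then split normal cells into healthy, pyknosed or fragmented nuclei, and pyknosed cells into mitotic or apoptotic.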

U2OS = experiment: Multiplex assay against U2OS; type: toxicity, cell-based; conditions: human; in short: as §1
[1] = 24 h, 1 µM, compound concentration 1 uM
[2] = 24 h, 10 µM, compound concentration 10 uM
[3] = 48 h, 1 µM, compound concentration 1 uM
[4] = 48 h, 10 µM, compound concentration 10 uM
[5] = 12 h, 1 µM, compound concentration 1 uM
[6] = 12 h, 10 µM, compound concentration 10 uM

CN1CCN2c3ncccc3Cc3ccccc3C2C1 (stereo unspecified) [MIRTAZAPINE]
Population Tubulin-Different-Phenotype (%) (Fibroblast; [1]): 31% and 36% | Total Cell Count (Fibroblast; [1]): 201 and 153 | Population Apoptotic (%) (Fibroblast; [2]): 50% and 46% | Population Fragmented Nuclei (%) (Fibroblast; [2]): 19% and 29% | Population Healthy Nuclei (%) (Fibroblast; [2]): 72% and 46% | Population Hoechst High Intensity Objects (%) (Fibroblast; [2]): 4% and 5% | Population Membrane Permeable-Phenotype (%) (Fibroblast; [2]): 0% and 15% | Population Mitochondria Different-Phenotype (%) (Fibroblast; [2]): 9% and 1% | Population Mitotic Cells (%) (Fibroblast; [2]): 50% and 53% | Population Normal (%) (Fibroblast; [2]): 95% and 94% | Population Tubulin-Different-Phenotype (%) (Fibroblast; [2]): 30% and 68% | Total Cell Count (Fibroblast; [2]): 186 and 136 | Population Apoptotic (%) (Fibroblast; [3]): 60% and 50% | Population Fragmented Nuclei (%) (Fibroblast; [3]): 15% and 36% | Population Healthy Nuclei (%) (Fibroblast; [3]): 73% and 45% | Population Hoechst High Intensity Objects (%) (Fibroblast; [3]): 7% and 2% | Population Membrane Permeable-Phenotype (%) (Fibroblast; [3]): 0% and 11% | Population Mitochondria Different-Phenotype (%) (Fibroblast; [3]): 4% and 12% | Population Mitotic Cells (%) (Fibroblast; [3]): 39% and 50% | Population Normal (%) (Fibroblast; [3]): 92% and 97% | Population Pyknosed Nuclei (%) (Fibroblast; [3]): 11% and 17% | Population Tubulin-Different-Phenotype (%) (Fibroblast; [3]): 31% and 56% | Total Cell Count (Fibroblast; [3]): 213 and 161 | Population Apoptotic (%) (Fibroblast; [4]): 66% and 33% | Population Fragmented Nuclei (%) (Fibroblast; [4]): 17% and 46% | Population Healthy Nuclei (%) (Fibroblast; [4]): 73% and 41% | Population Hoechst High Intensity Objects (%) (Fibroblast; [4]): 5% and 2% | Population Membrane Permeable-Phenotype (%) (Fibroblast; [4]): 0% and 8% | Population Mitochondria Different-Phenotype (%) (Fibroblast; [4]): 9% and 2% | Population Mitotic Cells (%) (Fibroblast; [4]): 33% and 66% | Population Normal (%) (Fibroblast; [4]): 94% and 97% | Population Pyknosed Nuclei (%) (Fibroblast; [4]): 9% and 12% | Population Tubulin-Different-Phenotype (%) (Fibroblast; [4]): 36% and 60% | Total Cell Count (Fibroblast; [4]): 176 and 120 | Population Apoptotic (%) (U2OS; [5]): 82% and 100% | Population Fragmented Nuclei (%) (U2OS; [5]): 21% | Population Healthy Nuclei (%) (U2OS; [5]): 67% and 72% | Population Hoechst High Intensity Objects (%) (U2OS; [5]): 1% | Population Membrane Permeable-Phenotype (%) (U2OS; [5]): 3% and 5% | Population Mitochondria Different-Phenotype (%) (U2OS; [5]): 1% and 6% | Population Mitotic Cells (%) (U2OS; [5]): 17% and 0% | Population Normal (%) (U2OS; [5]): 99% and 98% | Population Pyknosed Nuclei (%) (U2OS; [5]): 11% and 6% | Population Tubulin-Different-Phenotype (%) (U2OS; [5]): 2% and 3% | Population Apoptotic (%) (U2OS; [6]): 73% and 66% | Population Fragmented Nuclei (%) (U2OS; [6]): 19% and 13% | Population Healthy Nuclei (%) (U2OS; [6]): 71% and 82% | Population Hoechst High Intensity Objects (%) (U2OS; [6]): 3% | Population Membrane Permeable-Phenotype (%) (U2OS; [6]): 6% and 3% | Population Mitochondria Different-Phenotype (%) (U2OS; [6]): 5% and 4% | Population Mitotic Cells (%) (U2OS; [6]): 26% and 33% | Population Normal (%) (U2OS; [6]): 96% | Population Pyknosed Nuclei (%) (U2OS; [6]): 8% and 3% | Population Tubulin-Different-Phenotype (%) (U2OS; [6]): 6% and 0% | Population Apoptotic (%) (U2OS; [1]): 85% and 100% | Population Fragmented Nuclei (%) (U2OS; [1]): 15% and 26% | Population Healthy Nuclei (%) (U2OS; [1]): 76% and 63% | Population Hoechst High Intensity Objects (%) (U2OS; [1]): 2% and 3% | Population Membrane Permeable-Phenotype (%) (U2OS; [1]): 5% and 3% | Population Mitochondria Different-Phenotype (%) (U2OS; [1]): 3% | Population Mitotic Cells (%) (U2OS; [1]): 14% and 0% | Population Normal (%) (U2OS; [1]): 97% and 96% | Population Pyknosed Nuclei (%) (U2OS; [1]): 8% and 10% | Population Tubulin-Different-Phenotype (%) (U2OS; [1]): 2% and 4% | Population Apoptotic (%) (U2OS; [2]): 89% and 83% | Population Fragmented Nuclei (%) (U2OS; [2]): 18% and 9% | Population Healthy Nuclei (%) (U2OS; [2]): 71% and 85% | Population Hoechst High Intensity Objects (%) (U2OS; [2]): 2% and 0% | Population Membrane Permeable-Phenotype (%) (U2OS; [2]): 4% and 5% | Population Mitochondria Different-Phenotype (%) (U2OS; [2]): 2% | Population Mitotic Cells (%) (U2OS; [2]): 10% and 16% | Population Normal (%) (U2OS; [2]): 97% and 99% | Population Pyknosed Nuclei (%) (U2OS; [2]): 9% and 5% | Population Tubulin-Different-Phenotype (%) (U2OS; [2]): 0% and 5% | Total Cell Count (U2OS; [2]): 314 and 108 | Population Apoptotic (%) (U2OS; [3]): 83% and 92% | Population Fragmented Nuclei (%) (U2OS; [3]): 12% and 20% | Population Healthy Nuclei (%) (U2OS; [3]): 76% and 68% | Population Hoechst High Intensity Objects (%) (U2OS; [3]): 2% and 4% | Population Membrane Permeable-Phenotype (%) (U2OS; [3]): 4% and 8% | Population Mitochondria Different-Phenotype (%) (U2OS; [3]): 2% and 4% | Population Mitotic Cells (%) (U2OS; [3]): 16% and 7% | Population Normal (%) (U2OS; [3]): 97% and 95% | Population Pyknosed Nuclei (%) (U2OS; [3]): 10% and 11% | Population Tubulin-Different-Phenotype (%) (U2OS; [3]): 3% and 1% | Population Apoptotic (%) (U2OS; [4]): 95% and 100% | Population Fragmented Nuclei (%) (U2OS; [4]): 15% and 12% | Population Healthy Nuclei (%) (U2OS; [4]): 75% and 78% | Population Hoechst High Intensity Objects (%) (U2OS; [4]): 2% | Population Membrane Permeable-Phenotype (%) (U2OS; [4]): 7% and 3% | Population Mitochondria Different-Phenotype (%) (U2OS; [4]): 4% and 3% | Population Mitotic Cells (%) (U2OS; [4]): 5% and 0% | Population Normal (%) (U2OS; [4]): 97% | Population Pyknosed Nuclei (%) (U2OS; [4]): 9% | Population Tubulin-Different-Phenotype (%) (U2OS; [4]): 5% and 3% | Total Cell Count (U2OS; [4]): 435 and 170
